Assay results gathered from unrelated publications.
Compare with care: the assays were run in different laboratories. Converted amounts (≈) assume the structure as drawn.
Organism: Mycobacterium tuberculosis
Effect on: microbial growth
Strain: H37RV

| SMILES | measurement | result |
| --- | --- | --- |
| COc1ccc(-c2cc(C(F)(F)F)c3c(N)c(C(=O)NC(C)C4CCCCC4)sc3n2)cc1 (centres unmarked) | IC50 | 0.93 µM |
| NNC(=O)c1ccncc1 | MIC50 | 0.56 µg/mL (≈ 4.08 µM) |
| Nc1c(C(=O)NCc2ccc(F)cc2)sc2nc(-c3ccccc3)ccc12 | IC50 | > 100 µM |
| O=c1c2ccncc2[nH]c(=S)n1Cc1cccnc1 | MIC90 | > 100 µM |
| Cc1ccc(CCNc2cc(-c3ccc(Cl)s3)nc3nncn23)cc1 | MIC | 4.8 µM (≈ 1.78 µg/mL) |
| Nc1c(C(=O)N2CCOCC2)sc2nc(Cl)ccc12 | IC50 | > 100 µM |
| O=C(Cc1ccccc1)Nc1cc(-c2ccccn2)nc2nncn12 | IC90 | 2 µM |
| COc1ccc(-c2cc(C(F)(F)F)c3c(N)c(C(=O)NCCc4ccccc4)sc3n2)cc1 | IC50 | > 100 µM |
| c1ccc(-c2cc(Nc3ccc(N4CCOCC4)cc3)n3cnnc3n2)nc1 | MIC | > 100 µM |
| COc1ccc(-c2cc(C(F)(F)F)c3c(N)c(C(=O)NCc4ccccc4)sc3n2)cc1 | IC50 | > 100 µM |
| N#Cc1cncc(Cn2c(=S)[nH]c3cc(CO)c(Cl)cc3c2=O)c1 | MIC90 | 2.7 µM |
| Cc1ccc(CCNc2cc(-c3ccccn3)nc3nncn23)cc1 | MIC | 0.26 µM (≈ 0.0859 µg/mL) |
| O=c1c2cc(Cl)c(CO)cc2[nH]c(=S)n1Cc1cccnc1 | MIC90 | 3.6 µM |
| CCc1ccc(CCNc2cc(-c3ccccn3)nc3nnc(C4CC4)n23)cc1 | MIC | 50 µM (≈ 19.2 µg/mL) |
| CC(c1cccnc1)n1c(=S)[nH]c2ccc(Cl)cc2c1=O (centres unmarked) | MIC90 | 66.2 µM |
| COc1ccc(-c2cc(C(F)(F)F)c3c(N)c(C(=O)NCCSC)sc3n2)cc1 | IC50 | 42 µM |
| O=c1c2cc(Cl)ccc2[nH]c(=S)n1Cc1cncc(-c2nnn[nH]2)c1 | MIC90 | > 100 µM |
| NCC[C@H](O)C(=O)N[C@@H]1C[C@H](N)[C@@H](O[C@H]2O[C@H](CN)[C@@H](O)[C@H](O)[C@H]2O)[C@H](O)[C@H]1O[C@H]1O[C@H](CO)[C@@H](O)[C@H](N)[C@H]1O | MIC90 | 3.3 µg/mL |
| NC(=S)c1cncc(Cn2c(=S)[nH]c3cc(CO)c(Cl)cc3c2=O)c1 | MIC90 | 4.61 µM |
| CC(CNc1cc(-c2ccccn2)nc2nncn12)c1ccccc1 (centres unmarked) | MIC | 35 µM (≈ 11.6 µg/mL) |
